Reference: ChEMBL document CHEMBL5126498, “Peptidomimetic nitrile warheads as SARS-CoV-2 3CL protease inhibitors” (RSC Med Chem, 2021)

Key:
SARS-CoV-2 [1] = experiment: Antiviral activity against SARS-CoV-2 infected in African Green monkey Vero E6 cells assessed as reduction in viral plaques in presence of efflux inhibitor CP-100356 by plaque reduction assay; type: functional, organism-based; settings: Severe acute respiratory syndrome coronavirus 2, Vero C1008
[2] = Cytotoxicity against African Green monkey Vero E6 cells assessed as reduction in cell viability by CCK-8 assay; type: toxicity, cell-based, Vero C1008; settings: chlorocebus sabaeus
Procedure, shortened: (§1)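 Vero E6 or A549 cells were seeded at 1×10^4/well and left overnight. Compounds were added at final 50 and 200 μM in 0.5% DMSO for 24 h. CCK-8 absorbance was read at 450 nm, and viability was calculated relative to 0.5% DMSO-treated cells. Quadruplicate wells were run in one experiment, and CC50 was interpolated where possible.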

[3] = Cytotoxicity against African Green monkey Vero E6 cells assessed as reduction in cell viability by CellTiter-Glo assay; type: toxicity, cell-based, Vero C1008; settings: chlorocebus sabaeus
Procedure, shortened: as §1, with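 “Read-out” for “CCK-8 absorbance”, “CellTiter-Glo luminescence, with” for “read at 450 nm, and”, “viability” for “viability was”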

Cathepsin S [4] = molecular target: T1, Cathepsin S (Homo sapiens, UniProt P25774); experiment: Inhibition of human cathepsin S at 1 uM relative to control
Procedure, shortened: (§2)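 Human cathepsin S fluorometric kit assay, with compound incubated 30 min at room temperature at final 1% DMSO. […] Enzyme-control and test slopes were obtained by linear regression, and % relative inhibition was calculated per kit.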
Target sequence in this assay (P25774 115-331 limits assumed): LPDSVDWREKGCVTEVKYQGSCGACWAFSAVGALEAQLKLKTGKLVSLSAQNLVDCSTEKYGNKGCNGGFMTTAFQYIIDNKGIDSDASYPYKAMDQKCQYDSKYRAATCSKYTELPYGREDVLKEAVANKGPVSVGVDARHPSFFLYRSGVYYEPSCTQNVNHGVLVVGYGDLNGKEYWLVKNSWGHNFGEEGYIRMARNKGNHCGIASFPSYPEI

Cathepsin B [5] = molecular target: T2, Cathepsin B (Homo sapiens, UniProt P07858); experiment: Inhibition of human cathepsin B at 1 uM relative to control
[6] = Cytotoxicity against human A549 cells assessed as reduction in cell viability by CellTiter-Glo assay; type: toxicity, cell-based
Procedure, shortened: as §1, with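 “Read-out” for “CCK-8 absorbance”, “CellTiter-Glo luminescence, with” for “read at 450 nm, and”, “viability” for “viability was”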

SARS-CoV-2 [7] = experiment: Antiviral activity against SARS-CoV-2 infected in African Green monkey Vero E6 cells assessed as reduction in viral plaques by plaque reduction assay; type: functional, organism-based; settings: Severe acute respiratory syndrome coronavirus 2, Vero C1008
Procathepsin L [8] = molecular target: T3, Procathepsin L (Homo sapiens, UniProt P07711); experiment: Inhibition of human cathepsin L at 1 uM relative to control
Target sequence in this assay (P07711 114-333 limits assumed): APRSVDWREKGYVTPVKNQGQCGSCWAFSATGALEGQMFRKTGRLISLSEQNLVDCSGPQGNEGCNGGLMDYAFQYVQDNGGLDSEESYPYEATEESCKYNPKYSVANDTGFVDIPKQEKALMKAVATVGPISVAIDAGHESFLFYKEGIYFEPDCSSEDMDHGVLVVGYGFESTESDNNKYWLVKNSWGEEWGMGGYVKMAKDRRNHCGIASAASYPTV

[9] = Cytotoxicity against human A549 cells assessed as reduction in cell viability by CCK-8 assay; type: toxicity, cell-based; procedure, shortened: as §1
[10] = molecular target: Replicase polyprotein 1ab (Severe acute respiratory syndrome coronavirus 2, UniProt P0DTD1); experiment: Inhibition of SARS-CoV-2 3CL protease by FRET assay
Cathepsin S [11] = molecular target: T1, Cathepsin S; experiment: Inhibition of human cathepsin S; procedure, shortened: as §2
Target sequence in this assay (P25774 whole entry): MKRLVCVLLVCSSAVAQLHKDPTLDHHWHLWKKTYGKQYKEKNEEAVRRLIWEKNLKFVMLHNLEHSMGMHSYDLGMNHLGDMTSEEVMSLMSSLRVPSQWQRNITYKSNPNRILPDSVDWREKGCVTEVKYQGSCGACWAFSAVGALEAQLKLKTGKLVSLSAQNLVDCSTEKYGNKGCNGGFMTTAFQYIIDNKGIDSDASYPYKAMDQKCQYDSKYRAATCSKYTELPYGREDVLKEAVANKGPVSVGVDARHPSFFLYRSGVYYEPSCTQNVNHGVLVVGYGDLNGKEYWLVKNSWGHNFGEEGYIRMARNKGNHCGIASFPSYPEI

Procathepsin L [12] = molecular target: T3, Procathepsin L; experiment: Inhibition of human cathepsin L
Target sequence in this assay (P07711 whole entry): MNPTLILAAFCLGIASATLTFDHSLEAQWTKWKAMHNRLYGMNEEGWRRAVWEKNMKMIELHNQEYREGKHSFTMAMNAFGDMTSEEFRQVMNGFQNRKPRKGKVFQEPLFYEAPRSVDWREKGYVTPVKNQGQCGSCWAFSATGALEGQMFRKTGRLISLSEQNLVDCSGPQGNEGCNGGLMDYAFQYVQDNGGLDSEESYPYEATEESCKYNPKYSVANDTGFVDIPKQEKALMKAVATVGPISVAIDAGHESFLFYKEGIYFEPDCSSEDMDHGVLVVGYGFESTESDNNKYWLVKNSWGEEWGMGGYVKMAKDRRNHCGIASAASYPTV

Cathepsin B [13] = molecular target: T2, Cathepsin B; experiment: Inhibition of human cathepsin B
[14] = Selectivity ratio, ratio of IC50 for inhibition of human cathepsin B to IC50 for inhibition of SARS-CoV-2 3CL protease
[15] = Selectivity ratio, ratio of IC50 for inhibition of human cathepsin S to IC50 for inhibition of SARS-CoV-2 3CL protease
[16] = molecular target: Replicase polyprotein 1ab (Severe acute respiratory syndrome coronavirus 2) (UniProt P0DTD1); experiment: Reversible inhibition of SARS-CoV-2 3CL protease assessed as enzyme recovery measured after 3 days by dialysis method relative to control; parameters: scale not given: the % may be the effect or the level left; settings: time 3.0 day
Procedure, shortened: (§3)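 SARS-CoV-2 3CLpro (final 2 μM) was preincubated with 20 μM inhibitor for 30 min at room temperature. Activity was compared with apo-enzyme dialysed under identical conditions.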

[17] = Selectivity ratio, ratio of IC50 for inhibition of human cathepsin L to IC50 for inhibition of SARS-CoV-2 3CL protease
[18] = Glutathione reactivity at pH 7.4 assessed as compound recovery measured after 24 hrs by LC-MS/MS method; type: physicochemical; settings: glutathione solution, read-out: Activity
[19] = Stability of the compound in presence of glutathione by LC-MS/MS method; type: physicochemical
[20] = molecular target: Replicase polyprotein 1ab (Severe acute respiratory syndrome coronavirus 2) (UniProt P0DTD1); experiment: Reversible inhibition of SARS-CoV-2 3CL protease assessed as enzyme recovery measured after 4 hrs by dialysis method relative to control; parameters: scale not given: the % may be the effect or the level left; procedure, shortened: as §3
[21] = Inhibition of Enterovirus 71 3Cpro

SMILES	EC50 (SARS-CoV-2 [1]) [nM]	CC50 [2] [µM]	CC50 [3] [µM]	inhibition (Cathepsin S [4]) [%]	inhibition (Cathepsin B [5]) [%]	CC50 [6] [µM]	EC50 (SARS-CoV-2 [7]) [nM]	inhibition (Procathepsin L [8]) [%]	CC50 [9] [µM]	IC50 (Cathepsin S [11]) [nM]	IC50 (Procathepsin L [12]) [nM]	IC50 (Cathepsin B [13]) [µM]	also measured
CCOc1cccc2[nH]c(C(=O)N[C@@H](CC(C)C)C(=O)N[C@H](C#N)C[C@@H]3CCCNC3=O)cc12	120	> 200	> 200	74	< 1	> 200	4800	< 1	> 200	–	–	–	–
COc1cccc2[nH]c(C(=O)N[C@@H](CC(C)C)C(=O)N[C@@H](C[C@@H]3CCCNC3=O)C(=O)CO)cc12	–	> 200	> 200	–	–	> 200	–	–	> 200	–	–	–	–
CC(C)C[C@H](NC(=O)[C@@H](NC(=O)[C@H](C)NC(=O)OCc1ccccc1)C(C)C)C(=O)N[C@H](C#N)CCC(N)=O	–	–	–	–	–	–	–	–	–	–	–	–	IC50 [10]: 4600 nM
COc1cc(Cl)cc2[nH]c(C(=O)N[C@@H](CC(C)C)C(=O)N[C@H](C#N)C[C@@H]3CCCNC3=O)cc12	233	> 200	> 200	72	< 1	> 200	2200	37	> 200	400	470	18	–
COc1cccc2[nH]c(C(=O)N[C@@H](CC(C)C)C(=O)N[C@H](C=O)C[C@@H]3CCNC3=O)cc12	–	> 200	> 200	–	–	> 200	–	53	> 200	40	280	2	–
COc1cccc2[nH]c(C(=O)N[C@@H](CC(C)C)C(=O)N[C@H](C#N)C[C@@H]3CCCNC3=O)cc12	230	> 200	> 200	73	< 1	> 200	2700	22	> 200	2500	640	32	Ratio IC50 [14]: 2420; Ratio IC50 [15]: 189; Activity [16]: 45%; Ratio IC50 [17]: 48; remaining at 24 h [18]: ≥ 90%; Stability [19]: Stable; Activity [20]: 10%
Cc1cc(C(=O)N[C@@H](Cc2ccc(F)cc2)C(=O)N[C@H](C#N)C[C@@H]2CCCNC2=O)no1	–	–	–	–	–	–	–	–	–	–	–	–	IC50 [21]: 14.7 µM
COc1cccc2[nH]c(C(=O)N[C@@H](CC(C)C)C(=O)N[C@H](C#N)C[C@@H]3CCNC3=O)cc12	–	> 200	> 200	78	< 1	> 200	> 5000	15	> 200	700	1450	28	–
CC(C)C[C@H](NC(=O)OCc1ccccc1)C(=O)N[C@@H](C[C@@H]1CCNC1=O)C(O)S(=O)(=O)O (some centres not stated)	–	> 200	> 200	99	53	> 200	–	100	> 200	23	0.25	1.4	–
CC(C)C[C@H](NC(=O)c1cc2c3c(ccc2[nH]1)CCO3)C(=O)N[C@H](C#N)C[C@@H]1CCCNC1=O	–	> 200	> 200	67	< 1	> 200	> 10000	10	> 200	–	–	–	–
COc1cc(Cl)cc2[nH]c(C(=O)N[C@@H](CC(C)(C)C)C(=O)N[C@H](C#N)C[C@@H]3CCCNC3=O)cc12	210	> 200	> 200	64	< 1	> 200	1500	18	> 200	–	–	–	–
CC(C)C[C@H](NC(=O)c1cc2c(OC(F)(F)F)cccc2[nH]1)C(=O)N[C@H](C#N)C[C@@H]1CCCNC1=O	350	> 100	> 100	67	< 1	90	2600	8	90	–	–	–	IC50 [10]: 13.7 nM
